For one data set, the target named is T1, Prostaglandin G/H synthase 1 (Ovis aries, UniProt P05979).
T1 sequence (P05979 whole entry): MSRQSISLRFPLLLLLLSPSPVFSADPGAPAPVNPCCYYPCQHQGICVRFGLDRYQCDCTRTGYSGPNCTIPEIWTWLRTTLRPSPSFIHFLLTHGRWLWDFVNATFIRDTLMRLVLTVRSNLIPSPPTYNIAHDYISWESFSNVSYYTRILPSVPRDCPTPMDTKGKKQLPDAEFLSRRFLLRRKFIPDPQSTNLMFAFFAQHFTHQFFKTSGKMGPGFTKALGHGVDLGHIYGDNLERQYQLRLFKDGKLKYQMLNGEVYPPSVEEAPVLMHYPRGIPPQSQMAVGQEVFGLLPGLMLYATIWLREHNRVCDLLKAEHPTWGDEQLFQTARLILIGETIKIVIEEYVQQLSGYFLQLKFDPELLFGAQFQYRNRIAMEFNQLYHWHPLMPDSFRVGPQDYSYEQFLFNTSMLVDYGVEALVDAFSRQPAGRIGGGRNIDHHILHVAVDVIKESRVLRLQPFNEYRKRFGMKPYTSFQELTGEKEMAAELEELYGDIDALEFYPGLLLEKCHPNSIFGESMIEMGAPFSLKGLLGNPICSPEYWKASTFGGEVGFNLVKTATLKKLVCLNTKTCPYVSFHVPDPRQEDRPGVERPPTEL
Kind of data set: Inhibition of ovine COX1 using arachidonic acid as substrate incubated for 10 mins prior to substrate addition measured after 2 mins by enzyme immunoassay.
Conditions: not given
The essentials:
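Ovine COX-1 in 0.1 M Tris-HCl pH 8.0 with 5 mM EDTA, 2 mM phenol and heme. Test concentrations were 0, 0.01, 0.1, 1, 10 and 50 (final volume 1 ml). Preincubated 10 min at 37 °C, then arachidonic acid (100) was added and the reaction was stopped with 1 M HCl after 2 min. PGF2α (from SnCl2 reduction of PGH2) was quantified by competitive EIA at 410 nm. IC50 was taken from the concentration–inhibition curve, duplicates.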
In general, IC50 refers to the concentration needed to halve the response being measured. `COc1c(-c2cc(C(F)(F)F)nn2-c2ccc(S(N)(=O)=O)cc2)c(O)c(OC)c2occc12`: the IC50 was over 50 µM.

On to `COc1c(-c2cc(C(F)(F)F)nn2-c2ccc(S(N)(=O)=O)cc2)c(O)cc2occc12`, for which the IC50 was over 50 µM.

Compound `COc1cc2occc2c(OC)c1-c1cc(-c2ccc(F)cc2)n(-c2ccc(S(N)(=O)=O)cc2)n1` registered a half-inhibitory concentration (IC50) of over 50 µM.

`COc1cc2occc2c(OC)c1-c1cc(-c2ccc(Cl)cc2)n(-c2ccc(S(N)(=O)=O)cc2)n1` had an IC50 of over 50 µM.

In another data set the test system is Rattus norvegicus. As to the kind of experiment: Ulcerogenic effect in fasted Wistar albino rat at 25 mg/kg, po measured 2 hrs post last dose. Further details: dose 25 mg/kg, route oral. To be noted: in vivo. Type of data set: toxicity, organism-based. In short, it runs like this:
(§1)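 Adult male Wistar albino rats (120–150 g), five per group, fasted 18 h before dosing. Oral doses were given for three successive days (test compounds 50 mg/kg, ibuprofen 25 mg/kg; control 10% aqueous DMSO), with feeding 2 h after dosing. Stomachs were removed 2 h after the last dose, opened along the greater curvature, rinsed with 0.9% NaCl and examined under a 10× lens. Ulcer index followed Robert's method (incidence/10, mean ulcer number, severity score).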
Turning to `CC(C)Cc1ccc(C(C)C(=O)O)cc1` (stereo not drawn) [IBUPROFEN], the UI is recorded as 22.32.

The subject of a further data set is Rattus norvegicus. Kind of data set: Antiinflammatory activity in Wistar albino rat assessed as inhibition of formalin-induced paw edema at 50 mg/kg, po administered 1 hr prior to formalin challenge measured after 30 mins relative to control.
Conditions: not given
It counts as functional. The essentials:
(§2)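 Adult male Wistar albino rats (120–150 g), five per group. Dosed orally at 50 mg/kg in 10% aqueous DMSO (v/v) 1 h before 0.1 ml of 2.5% formalin was injected subcutaneously into the right hind paw; vehicle-only control group. Paw thickness was measured by Vernier caliper at 0 h and at 30 min, 1, 2 and 3 h. Edema inhibition % = (Vc − Vt)/Vc × 100; means of five ± S.E.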
As usually defined, the inhibition in vivo is the share of the control response that was lost under treatment. As for `Cc1ccc(-c2cc(C(F)(F)F)nn2-c2ccc(S(N)(=O)=O)cc2)cc1` [CELECOXIB], the inhibition in vivo at 50 mg/kg came to 94.4%.

Take `COc1c(-c2cc(C(F)(F)F)nn2-c2ccc(S(N)(=O)=O)cc2)c(O)c(OC)c2occc12`: the inhibition in vivo at 50 mg/kg was determined as 72.2%.

Turning to `COc1cc2occc2c(OC)c1-c1cc(-c2ccc(F)cc2)n(-c2ccc(S(N)(=O)=O)cc2)n1`, the inhibition in vivo at 50 mg/kg was 79.6%.

The test system of another data set is Rattus norvegicus. Kind of data set: Antiinflammatory activity in Wistar albino rat assessed as inhibition of formalin-induced paw edema at 50 mg/kg, po administered 1 hr prior to formalin challenge measured after 1 hr relative to control. Type of data set: functional.
Conditions: not given
The essentials: as §2
For `Cc1ccc(-c2cc(C(F)(F)F)nn2-c2ccc(S(N)(=O)=O)cc2)cc1` [CELECOXIB], the inhibition in vivo at 50 mg/kg is 100%.

Take `COc1c(-c2cc(C(F)(F)F)nn2-c2ccc(S(N)(=O)=O)cc2)c(O)c(OC)c2occc12`: the inhibition in vivo at 50 mg/kg is 79%.

Regarding `COc1cc2occc2c(OC)c1-c1cc(-c2ccc(F)cc2)n(-c2ccc(S(N)(=O)=O)cc2)n1`, the inhibition in vivo at 50 mg/kg amounted to 82.5%.

The target in another data set is T2, Prostaglandin G/H synthase 2 (Homo sapiens, UniProt P35354).
T2 sequence (P35354 whole entry): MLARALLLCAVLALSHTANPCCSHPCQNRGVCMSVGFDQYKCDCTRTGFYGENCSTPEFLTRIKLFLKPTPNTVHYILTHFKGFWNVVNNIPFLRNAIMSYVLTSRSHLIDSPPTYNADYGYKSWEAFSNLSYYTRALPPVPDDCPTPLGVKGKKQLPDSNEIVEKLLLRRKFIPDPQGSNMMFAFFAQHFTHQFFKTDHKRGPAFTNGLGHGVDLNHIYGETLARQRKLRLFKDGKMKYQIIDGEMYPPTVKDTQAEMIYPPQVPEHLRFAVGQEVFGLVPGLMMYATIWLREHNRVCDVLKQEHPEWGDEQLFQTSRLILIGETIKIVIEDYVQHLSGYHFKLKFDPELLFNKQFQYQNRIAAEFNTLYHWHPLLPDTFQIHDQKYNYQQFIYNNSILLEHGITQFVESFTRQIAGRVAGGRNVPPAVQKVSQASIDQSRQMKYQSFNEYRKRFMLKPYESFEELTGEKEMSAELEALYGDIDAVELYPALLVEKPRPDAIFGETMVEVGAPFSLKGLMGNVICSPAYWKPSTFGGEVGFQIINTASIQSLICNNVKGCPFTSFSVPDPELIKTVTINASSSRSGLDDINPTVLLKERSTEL
As to the kind of experiment: Inhibition of human recombinant COX2 using arachidonic acid as substrate incubated for 10 mins prior to substrate addition measured after 2 mins by enzyme immunoassay.
Conditions: not given
Take `COc1c(-c2cc(C(F)(F)F)nn2-c2ccc(S(N)(=O)=O)cc2)c(O)c(OC)c2occc12`: the 50% inhibitory concentration (IC50) is 0.52 µM.

On to `COc1c(-c2cc(C(F)(F)F)nn2-c2ccc(S(N)(=O)=O)cc2)c(O)cc2occc12`, for which the half-inhibitory concentration (IC50) was found to be 7 µM.

Turning to `COc1cc2occc2c(OC)c1-c1cc(-c2ccc(F)cc2)n(-c2ccc(S(N)(=O)=O)cc2)n1`, the IC50 turned out to be 0.46 µM.

As for `COc1cc2occc2c(OC)c1-c1cc(-c2ccc(Cl)cc2)n(-c2ccc(S(N)(=O)=O)cc2)n1`, the IC50 came to 26 µM.

The test system of a further data set is Rattus norvegicus. As to the kind of experiment: Ulcerogenic effect in fasted Wistar albino rat at 50 mg/kg, po measured 2 hrs post last dose. It counts as toxicity, organism-based. On the set-up: dose 50 mg/kg, route oral. The conditions noted are these: in vivo. In short, it runs like this:
as §1
`Cc1ccc(-c2cc(C(F)(F)F)nn2-c2ccc(S(N)(=O)=O)cc2)cc1` [CELECOXIB] showed a UI of 16.12.

`COc1c(-c2cc(C(F)(F)F)nn2-c2ccc(S(N)(=O)=O)cc2)c(O)c(OC)c2occc12` displayed a UI of 11.56.

`COc1cc2occc2c(OC)c1-c1cc(-c2ccc(F)cc2)n(-c2ccc(S(N)(=O)=O)cc2)n1` yielded a UI of 11.75.

Another data set has as its system Rattus norvegicus. As to the kind of experiment: Antiinflammatory activity in Wistar albino rat assessed as inhibition of formalin-induced paw edema at 50 mg/kg, po administered 1 hr prior to formalin challenge measured after 2 hrs relative to control. Type of data set: functional.
Conditions: not given
The essentials:
as §2
As to `Cc1ccc(-c2cc(C(F)(F)F)nn2-c2ccc(S(N)(=O)=O)cc2)cc1` [CELECOXIB], the inhibition in vivo at 50 mg/kg was found to be 100%.

For `COc1c(-c2cc(C(F)(F)F)nn2-c2ccc(S(N)(=O)=O)cc2)c(O)c(OC)c2occc12`, the inhibition in vivo at 50 mg/kg stood at 87.9%.

Consider `COc1cc2occc2c(OC)c1-c1cc(-c2ccc(F)cc2)n(-c2ccc(S(N)(=O)=O)cc2)n1`, for which the inhibition in vivo at 50 mg/kg was determined as 82.8%.

Test system in a further data set: not listed separately
As to the kind of experiment: Selectivity index, ratio of IC50 for ovine COX1 to IC50 for human recombinant COX2.
Conditions: not given
The essentials: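 IC50 (COX-1)/IC50 (COX-2). Both IC50 values come from the EIA described above, run with ovine COX-1 or human recombinant COX-2 under the same buffer, preincubation, arachidonic acid and duplicate conditions.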
For `COc1c(-c2cc(C(F)(F)F)nn2-c2ccc(S(N)(=O)=O)cc2)c(O)c(OC)c2occc12`, the Ratio IC50 was over 96.2.

Take `COc1c(-c2cc(C(F)(F)F)nn2-c2ccc(S(N)(=O)=O)cc2)c(O)cc2occc12`: the Ratio IC50 was over 7.14.

For `COc1cc2occc2c(OC)c1-c1cc(-c2ccc(F)cc2)n(-c2ccc(S(N)(=O)=O)cc2)n1`, the Ratio IC50 was over 109.

With `COc1cc2occc2c(OC)c1-c1cc(-c2ccc(Cl)cc2)n(-c2ccc(S(N)(=O)=O)cc2)n1`, the Ratio IC50 was over 1.93.

Another data set relates to Rattus norvegicus. As to the kind of experiment: Antiinflammatory activity in Wistar albino rat assessed as inhibition of formalin-induced paw edema at 50 mg/kg, po administered 1 hr prior to formalin challenge measured after 3 hrs relative to control. Type of data set: functional.
Conditions: not given
The essentials:
as §2
As to `Cc1ccc(-c2cc(C(F)(F)F)nn2-c2ccc(S(N)(=O)=O)cc2)cc1` [CELECOXIB], the inhibition in vivo at 50 mg/kg was found to be 100%.

Consider `COc1c(-c2cc(C(F)(F)F)nn2-c2ccc(S(N)(=O)=O)cc2)c(O)c(OC)c2occc12`, for which the inhibition in vivo at 50 mg/kg came out at 91.8%.

Take `COc1cc2occc2c(OC)c1-c1cc(-c2ccc(F)cc2)n(-c2ccc(S(N)(=O)=O)cc2)n1`: the inhibition in vivo at 50 mg/kg worked out at 83.6%.

For the origin of these results see ChEMBL document CHEMBL3124807 (Eur J Med Chem, 2014).
